Tb MetRS inh: Trypanosoma brucei MetRS inhibition; AID 624268; actives 0.4% (n = 360,000); inhibition, % at 11.9 µM; purified T. brucei MetRS, ATP depletion, Kinase-Glo luminescence;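 active = inhibition above a per-plate cutoff of the control wells' mean inhibition plus 3 SD, cut at about 5.5% in these data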
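Dosing: 11.9 µM compound single dose, 0.9% DMSO; Assay system: purified T. brucei MetRS enzyme; Measured by: Kinase-Glo luciferase luminescence reporting remaining unconsumed ATP; Schedule: 15 min plus 2 h at 25 °C.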
sPLA2-III inh: Inhibits HGIII-sPLA2 liposome hydrolysis, primary screen. Q9NZ20. QFRET BODIPY PC-A2 liposome hydrolysis, fluorescence. inhibition, % at 12.2 µM. actives 0.56% (n = 370,000). AID 743126;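 active = inhibition above mean plus 3 SD of compounds lying within the high and low control bounds, cut at about 19% in these data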
DAGLB inh: diacylglycerol lipase beta (human) inhibition; inhibition, % at 5.17 µM; Q8NCG7; actives 0.059% (n = 340,000); HEK293T DAGLB membrane lysate, EnzChek fluorogenic substrate; in the data active = inhibition above about 34%
Target sequence (Q8NCG7 whole entry, looked up): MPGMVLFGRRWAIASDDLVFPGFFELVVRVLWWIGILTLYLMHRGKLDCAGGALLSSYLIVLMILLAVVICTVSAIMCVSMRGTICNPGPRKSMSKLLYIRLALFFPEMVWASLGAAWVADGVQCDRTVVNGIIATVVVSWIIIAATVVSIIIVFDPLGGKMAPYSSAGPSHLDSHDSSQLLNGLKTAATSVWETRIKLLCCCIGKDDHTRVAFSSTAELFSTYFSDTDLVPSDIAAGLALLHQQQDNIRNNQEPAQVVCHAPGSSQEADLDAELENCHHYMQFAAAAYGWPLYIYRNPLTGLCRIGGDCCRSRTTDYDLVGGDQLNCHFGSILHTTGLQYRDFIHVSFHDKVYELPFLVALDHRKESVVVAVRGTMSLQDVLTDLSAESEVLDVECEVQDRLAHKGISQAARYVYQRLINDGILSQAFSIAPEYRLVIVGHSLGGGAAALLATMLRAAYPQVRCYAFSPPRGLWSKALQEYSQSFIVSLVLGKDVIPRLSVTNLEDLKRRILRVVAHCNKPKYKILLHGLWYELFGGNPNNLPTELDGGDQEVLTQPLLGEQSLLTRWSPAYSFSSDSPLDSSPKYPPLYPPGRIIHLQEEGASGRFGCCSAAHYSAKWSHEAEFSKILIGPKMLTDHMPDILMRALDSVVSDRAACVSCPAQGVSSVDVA
PLC-beta3 inh: inhibitors of human phospholipase C beta3. inhibition, % at 12.2 µM. Purified PLC-beta3, fluorogenic substrate, fluorescence. actives 0.18% (n = 370,000). AID 720704; in the data active = inhibition above about 11%
PLCg1 inh: PLC-gamma1 (human) inhibition, primary screen; actives 0.84% (n = 370,000); inhibition, % at 12.2 µM; purified PLC-gamma1, fluorogenic substrate, fluorescence; AID 720700; P19174; in the data active = inhibition above about 9.5%
hGIII sPLA2 conf: human GIII-sPLA2 inhibition, confirmation; inhibition, % at 12.2 µM; shares compounds with sPLA2-III inh; actives 34% (n = 2,000); recombinant hGIII-sPLA2, BODIPY PC-A2 QFRET fluorescence;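 active = mean inhibition across triplicates above the hit cutoff set in the earlier primary screen, cut at about 19% in these data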
BODIPY interf: counter-screen for HGIII-sPLA2 inhibitors: 535nm fluorescence interference; BODIPY FL product fluorescence interference, QFRET; inhibition, % at 12.2 µM; AID 743282; shares compounds with sPLA2-III inh; actives 8.5% (n = 2,000);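 active = average inhibition above the solvent-only control mean plus 3 SD, cut at about 6% in these data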
535nm interf DR: interferes with 535nm fluorescence in dose response counter-screen; shares compounds with sPLA2-III inh; BODIPY FL product fluorescence interference, cell-free; IC50, µM; 240 tested, under 10 active;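 active = IC50 at or below 10 µM; inactive = IC50 above 10 µM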
Hits are given with their value; 0 = inactive; - = no result given. Sampled rows, rich in hits. Any-hit rate of the full collection: about 1.9%.

SMILES	Tb MetRS inh	sPLA2-III inh	DAGLB inh	PLC-beta3 inh	PLCg1 inh	hGIII sPLA2 conf	BODIPY interf	others
CCCCCOc1ccc(Br)cc1CSC(=N)N	0	28.7	0	0	0	21.4	0
Cn1cccc1CC(=O)NNC(=S)Nc1ccccc1Cl	0	25	0	0	0	29	0	535nm interf DR=0
CC(=NNc1cc(C)c2cc(C)ccc2n1)c1ccccn1	-	0	-	0	0	-	-
O=C(CNc1cccc(Cl)c1)NNC(=S)NCc1ccccc1	0	27	0	0	0	32	0	535nm interf DR=0
Cc1ccc(S(=O)(=O)N2c3ccc(F)cc3C[C@H]2CSc2ccccc2)cc1	-	0	-	0	0	-	-
COc1ccc(N)c2c1C(=O)c1ccccc1C2=O	0	32.9	0	0	0	37.4	13.7
Nc1ccn([C@@H]2O[C@H](C(=O)N[C@H](Cc3ccccc3)C(=O)N[C@H]3CCCCNC3=O)[C@@H](O)[C@H]2O)c(=O)n1	-	0	-	0	0	-	-
C#CCN1CC(N(C)CCOC(=O)c2ccc(F)cc2)CS1(=O)=O (stereo not given)	-	0	-	0	0	-	-
Cc1ccc(NC(=O)OCCCN2C(=O)CCC23CCC(C)CC3)cc1 (stereo not given)	-	0	-	0	0	-	-
COc1cc2c(c(OC)c1)C(=O)O[C@H](C)C[C@@H]1O[C@H]1CCCCC(=O)C2	-	0	-	0	0	-	-
COc1ccc(C(=O)NC(Oc2ccccc2)C(Cl)(Cl)Cl)cc1 (stereo not given)	0	21.4	0	0	0	0	0
Cn1c(N)c(C(=O)COC(=O)c2ccccn2)c(=O)n(C)c1=O	0	0	0	0	0	-	-
O=C(NNC(=S)Nc1ccccc1)NNC(=S)Nc1ccccc1	0	34	0	0	0	29	0	535nm interf DR=0
Cc1ccc2c(c1)C(=O)C(=O)N2CCOc1ccccc1	0	25	0	0	0	0	0
CCN(CC)S(=O)(=O)c1cccc(C(=O)N/N=C/c2cccc(O)c2O)c1	0	22.6	0	0	0	0	0
CCN1C(=NCCCOC(C)C)N[C@@H](c2ccccc2)[C@H](C(=O)OC)[C@H]1C	0	19	0	0	0	0	0
CCCC1CCC2(CCCN2CCOC(=O)Nc2ccc(OC)cc2)CC1 (stereo not given)	-	0	-	0	0	-	-
CCN(CC)c1ccc(/C=C(\C#N)C(N)=O)cc1	0	0	0	0	0	-	-
Cc1ccc(/C=N/n2c(-c3ccco3)n[nH]c2=S)cc1	0	21.5	0	0	0	0	0
CCCCCCC(=O)NC1CCCCN(Cc2ccc(C)cc2)C1=O (stereo not given)	-	0	-	0	0	-	-
O=S(=O)(N[C@@H]1CCCC[C@@H]1N1CCOCC1)c1ccc(Cl)cc1	-	0	-	0	0	-	-
CC1CCc2sc(C(=O)NCc3ccc(F)cc3)cc2C1 (stereo not given)	0	0	0	0	0	-	-
N#C/C(=C(/O)CCl)c1nnc2n1CCCCC2	0	0	0	0	0	-	-
CCn1ncc(Cl)c1C(=O)NC(C)c1ccccc1 (stereo not given)	0	21	0	0	0	0	0
COc1cc(/C=N/n2c(COc3ccccc3)n[nH]c2=S)cc(Br)c1O	0	0	0	0	0	-	-
SMILES	Tb MetRS inh	sPLA2-III inh	DAGLB inh	PLC-beta3 inh	PLCg1 inh	hGIII sPLA2 conf	BODIPY interf	others
COc1ccc(NC(=S)c2ccc(N(C)C)cc2)cc1	0	20	0	0	0	0	0
Cc1ccc(NC(=O)CCC(=O)N/N=C/c2ccccc2O)cc1	0	0	0	0	0	-	-
COc1ccc(NC(=S)NNC(=O)C2CC2c2ccc(C)cc2)cc1 (stereo not given)	0	21	0	0	0	22	0
CCCCCCCCN1C(=O)[C@@H](CC(=O)N2CCCC2)C[C@@]2(C(=O)OC)C1=C[C@H](C(C)C)O[C@@H]2C1CC1	-	0	-	0	0	-	-
CCN(CC)CCn1c(-c2ccccc2)nc(=S)c2c1CC(C)(C)OC2	0	21	0	0	0	0	0
O=C(Cn1nc(C(F)(F)F)c2c1CCCCC2)N1CCOCC1	0	0	0	0	0	-	-
Cc1nn(C)cc1-c1n[nH]c(=S)n1-c1ccc(F)cc1	0	29.1	0	0	0	0	0
COc1cccc(CNC(=O)C2CCC(CNS(=O)(=O)c3cccc4cccnc34)CC2)c1OC (stereo not given)	-	0	-	0	0	-	-
O=C(NCc1cccs1)c1cnn2cccnc12	0	24.3	0	0	0	0	0
Cc1cc(C(=O)c2ccc(Cl)cc2)c(NC(=O)CCl)s1	0	19	0	0	0	0	0
C/C(=N\NC(=S)NC1CCCCC1)c1ccc(C#N)cc1	0	26	0	0	0	0	0
CC(C)c1nc2c(c(=O)c3ccccc3n2C)c(=O)n1-c1ccc(F)cc1	0	24	0	0	0	0	0
CC(=O)c1ccc2c3c(ccc([N+](=O)[O-])c13)CC2	0	0	0	0	0	-	-
Cc1cccc(OCCN2C(=O)C(=O)c3cc(C)ccc32)c1	0	24	0	0	0	21	0
Cn1c(=O)c2[nH]c(=S)n(Cc3ccccc3)c2n(C)c1=O	0	23.0	0	0	0	0	0
Cc1ccc(/C(N)=N/OC(=O)CCc2ccccc2)cc1	0	20	0	0	0	0	0
CN[C@H]1C[C@H]2c3[nH]c4c(-c5ccccc5)cccc4c3CCN2C[C@H]1[C@H](C)O	-	0	-	0	0	-	-
COc1ccc(-c2c(Cc3ccccc3)nc(NC(=O)c3ccccc3)n2C)cc1	-	19	-	0	0	0	0
O=C(NCc1ccccc1)C1=C[C@H](c2ccc3c(c2)OCO3)C[C@H](OCCCCO)O1	0	0	0	0	0	-	-
COCCN1C(=O)C(CC(=O)Nc2ccccc2)SC1=Nc1ccc(OC)cc1 (stereo not given)	0	0	0	0	0	-	-
O=C(NNc1nc(-c2ccc(Cl)cc2)cs1)c1ccco1	0	45	0	0	0	38	11
O=C(CSc1ccc(Cl)cc1)N1CCN(c2c(Cl)cccc2[N+](=O)[O-])CC1	0	0	0	0	0	-	-
COc1cc(CN(C(=S)NCC(=O)NC2CCCC2)C2CCCC2)cc(OC)c1OC	0	23	0	0	0	0	0
CS(=O)(=O)Oc1ccc(/C=N/NC(=O)c2ccncc2)cc1	0	19	0	0	0	0	0
S=c1[nH]nc(Cc2ccc(Cl)cc2)o1	0	22	0	0	0	0	0
